Here are results for 30 compounds from ChEMBL document CHEMBL1134859, “Rapid synthesis of triazine inhibitors of inosine monophosphate dehydrogenase” (Bioorg Med Chem Lett, 2002).

One assay has as its system CCRF-CEM. Briefly: Inhibitory activity against human T-lymphoblast CEM cell line using T cell proliferation assay. It counts as functional, cell-based. In short, it runs like this: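 Human T-lymphoblast CEM cells were grown in RPMI 1640 with 10% heat-inactivated FBS and penicillin/streptomycin, then seeded at 3000 cells/well in 0.5% DMSO. Compounds were tested in triplicate from a 10 uM final top concentration in 3-fold serial dilutions. Cells were kept 72 h in humidified 5% CO2.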

Assay [1] deals with Inosine-5'-monophosphate dehydrogenase 2 (Homo sapiens, UniProt P12268). Briefly: Inhibition of human Inosine-5'-monophosphate dehydrogenase 2.

In the case of `COc1cc(Nc2nc(OCc3ccccc3)nc(-c3ccccc3)n2)ccc1-c1cnco1`, the IC50 was greater than 1000 nM in the assay on CCRF-CEM and 32 nM in assay [1].

As to `COc1cc(Nc2nc(-c3ccccc3)nc(N3CCC[C@@H]3CO)n2)ccc1-c1cnco1`, the figures for the IC50 (with CCRF-CEM; in assay [1]) were greater than 1000 nM and 78 nM, respectively.

Consider `COc1cc(Nc2nc(NCCC(=O)O)nc(-c3ccccc3)n2)ccc1-c1cnco1`, for which the half-inhibitory concentration (IC50) with CCRF-CEM is greater than 1000 nM; in assay [1] it was 130 nM.

For the compound `CNc1nc(Nc2ccc(-c3cnco3)c(OC)c2)nc(-c2cccc(C)c2)n1`, the half-maximal inhibitory concentration (IC50) is greater than 1000 nM in the assay on CCRF-CEM and 130 nM in assay [1].

For `CNc1nc(Nc2ccc(-c3cnco3)c(OC)c2)nc(N2CCOCC2)n1`, the IC50 in the assay on CCRF-CEM is greater than 1000 nM; in assay [1] it was 160 nM.

The compound `COc1cc(Nc2nc(N)n(-c3ccccc3)n2)ccc1-c1cnco1` showed a 50% inhibitory concentration (IC50) with CCRF-CEM greater than 1000 nM.

On to `COc1cc(Nc2nc(NCc3ccccc3)nc(-c3ccccc3)n2)ccc1-c1cnco1`, for which the IC50 with CCRF-CEM was greater than 1000 nM; in assay [1], 410 nM.

For the compound `CNc1nc(Nc2ccc(-c3cnco3)c(OC)c2)nc(N2CCC[C@H]2CO)n1`, the IC50 with CCRF-CEM was greater than 1000 nM; in assay [1] it was 130 nM.

Take `CNc1nc(Nc2ccc(-c3cnco3)c(OC)c2)nc(N2CCC[C@H]2COC)n1`: the figures for the IC50 (with CCRF-CEM; in assay [1]) were greater than 1000 nM and 390 nM, respectively.

As to `COc1cc(Nc2nc(O)nc(-c3ccccc3)n2)ccc1-c1cnco1`, the half-inhibitory concentration (IC50) in the assay with CCRF-CEM came to 5900 nM; in assay [1] it was 18 nM.

For the compound `COc1cc(Nc2nc(-c3ccccc3)nc(N3CCOCC3)n2)ccc1-c1cnco1`, the results for the half-inhibitory concentration (IC50) (in the assay with CCRF-CEM; in assay [1]) were greater than 1000 nM and 190 nM, respectively.

Regarding `CNc1nc(Nc2ccc(-c3cnco3)c(OC)c2)nc(-c2ccccc2)n1`, the IC50 in the assay with CCRF-CEM was greater than 1000 nM; in assay [1] it was 76 nM.

With `COc1cc(Nc2nc(NCCc3cccnc3)nc(-c3ccccc3)n2)ccc1-c1cnco1`, the half-maximal inhibitory concentration (IC50) came to 2400 nM with CCRF-CEM and 58 nM in assay [1].

As to `COc1cc(Nc2nc(-c3ccccc3)nc(N3CCN(C=O)CC3)n2)ccc1-c1cnco1`, the IC50 with CCRF-CEM is greater than 1000 nM; in assay [1] it was 160 nM.

With `CNc1nc(Nc2ccc(-c3cnco3)c(OC)c2)nc(-c2ccccc2C)n1`, the IC50 in the assay on CCRF-CEM was greater than 1000 nM; in assay [1], 310 nM.

`CNc1nc(Nc2ccc(-c3cnco3)c(OC)c2)nc(N2CCC[C@@H]2CO)n1`: the half-inhibitory concentration (IC50) was greater than 1000 nM in the assay on CCRF-CEM and 720 nM in assay [1].

Take `COc1cc(Nc2nc(NCCCC(=O)O)nc(-c3ccccc3)n2)ccc1-c1cnco1`: the concentration for half-maximal inhibition (IC50) in the assay on CCRF-CEM was greater than 1000 nM; in assay [1], 78 nM.

Consider `COc1cc(Nc2nc(N)nc(-c3ccccc3)n2)ccc1-c1cnco1`, for which the figures for the IC50 (in the assay on CCRF-CEM; in assay [1]) were greater than 1000 nM and 54 nM, respectively.

As for `CNc1nc(Nc2ccc(-c3cnco3)c(OC)c2)nc(-c2ccco2)n1`, the IC50 in the assay on CCRF-CEM is greater than 1000 nM; in assay [1], 57 nM.

For the compound `CNc1nc(NC)nc(Nc2ccc(-c3cnco3)c(OC)c2)n1`, the IC50 with CCRF-CEM was greater than 1000 nM; in assay [1], 620 nM.

`COc1cc(Nc2nc(NCCc3ccccc3)nc(-c3ccccc3)n2)ccc1-c1cnco1`: the half-inhibitory concentration (IC50) (with CCRF-CEM; in assay [1]) was greater than 1000 nM in each case.

As for `CNc1nc(Nc2ccc(-c3cnco3)c(OC)c2)nc(-c2ccc(C)cc2)n1`, the values for the IC50 (in the assay on CCRF-CEM; in assay [1]) were greater than 1000 nM and 170 nM, respectively.

In the case of `COc1cc(Nc2nc(-c3ccccc3)nc(N3CCC[C@H]3CO)n2)ccc1-c1cnco1`, the 50% inhibitory concentration (IC50) in the assay with CCRF-CEM was greater than 1000 nM; in assay [1], 72 nM.

In the case of `COC[C@@H]1CCCN1c1nc(Nc2ccc(-c3cnco3)c(OC)c2)nc(-c2ccccc2)n1`, the figures for the IC50 (in the assay on CCRF-CEM; in assay [1]) were greater than 1000 nM and 290 nM, respectively.

As for `COc1cc(Nc2nc(NCC(=O)O)nc(-c3ccccc3)n2)ccc1-c1cnco1`, the half-maximal inhibitory concentration (IC50) in the assay with CCRF-CEM is greater than 1000 nM; in assay [1], 250 nM.

In the case of `COc1cc(Nc2nc(-c3ccccc3)nc(N(C)C)n2)ccc1-c1cnco1`, the concentration for half-maximal inhibition (IC50) with CCRF-CEM is greater than 1000 nM; in assay [1], 270 nM.

Consider `COc1nc(Nc2ccc(-c3cnco3)c(OC)c2)nc(-c2ccccc2)n1`, for which the values for the IC50 (with CCRF-CEM; in assay [1]) were greater than 1000 nM and 41 nM, respectively.

For `COc1cc(Nc2nc(-c3ccccc3)nc(N3CCN(C)CC3)n2)ccc1-c1cnco1`, the IC50 is greater than 1000 nM in the assay on CCRF-CEM and 330 nM in assay [1].

Take `COc1cc(Nc2nncc(-c3ccccc3)n2)ccc1-c1cnco1`: the 50% inhibitory concentration (IC50) with CCRF-CEM came to 3500 nM; in assay [1], 45 nM.

With `COc1c(C)c2c(c(O)c1C/C=C(\C)CCC(=O)O)C(=O)OC2` [MYCOPHENOLIC ACID], in the assay with CCRF-CEM, it took 390 nM to reach half-maximal inhibition (IC50).

The term IC50 denotes the concentration that gives 50% inhibition. Lower therefore signals inhibition by little substance.
